# From PMC6796967 (Journal of Medicinal Chemistry, 2018)
# Residues, ends and D or L forms follow the SMILES beside them.
# Test system: human primary fibroblasts
# Assay: WST-1 cell viability assay in fibroblasts
# Format: cell-based
# Conditions: 0.1–20 μM, 24 h treatment; highest concentration
# In short: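 Primary human fibroblasts (GM04390) grown in high-glucose DMEM with 10% heat-inactivated FBS and antibiotics at 3% O2, 5% CO2, 37 °C. Seeded at 100 000 cells/mL, switched to Optimem after 24 h, then given 0.1–20 μM test compound or DMSO at 48 h. After about 24 h, incubated 4 h with 10% WST-1 reagent; absorbance read at 450 nm.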
compound,measurement,value
"C[C@H](NC(=O)[C@H](Cc1ccc(O)cc1)NC(=O)[C@H](Cc1ccc(O)cc1)NC(=O)[C@@H]1CCCN1C(=O)[C@@H]1CCCN1C(=O)[C@@H]1CCCN1C(=O)[C@@H]1CCCN1C(=O)[C@H](CCCNC(=N)N)NC(=O)[C@H](CCCNC(=N)N)NC(=O)[C@@H](N)CCCNC(=N)N)C(=O)O [Compound 2, RRR-PPPP-YYA-OH] (H-RRRPPPPYYA-OH)","cytotoxic effects (cell viability, WST-1)",did not exert any cytotoxic effects
